Active and inactive are the calls of the source. No cut-off for these calls is given here.
Legend:
[1] = target: T1, Tyrosine-protein phosphatase non-receptor type 22 (Homo sapiens, UniProt Q9Y2R2); test: Inhibition of LYP (unknown origin) at 25 uM using pNPP as substrate relative to control
T1 sequence (Q9Y2R2 whole entry): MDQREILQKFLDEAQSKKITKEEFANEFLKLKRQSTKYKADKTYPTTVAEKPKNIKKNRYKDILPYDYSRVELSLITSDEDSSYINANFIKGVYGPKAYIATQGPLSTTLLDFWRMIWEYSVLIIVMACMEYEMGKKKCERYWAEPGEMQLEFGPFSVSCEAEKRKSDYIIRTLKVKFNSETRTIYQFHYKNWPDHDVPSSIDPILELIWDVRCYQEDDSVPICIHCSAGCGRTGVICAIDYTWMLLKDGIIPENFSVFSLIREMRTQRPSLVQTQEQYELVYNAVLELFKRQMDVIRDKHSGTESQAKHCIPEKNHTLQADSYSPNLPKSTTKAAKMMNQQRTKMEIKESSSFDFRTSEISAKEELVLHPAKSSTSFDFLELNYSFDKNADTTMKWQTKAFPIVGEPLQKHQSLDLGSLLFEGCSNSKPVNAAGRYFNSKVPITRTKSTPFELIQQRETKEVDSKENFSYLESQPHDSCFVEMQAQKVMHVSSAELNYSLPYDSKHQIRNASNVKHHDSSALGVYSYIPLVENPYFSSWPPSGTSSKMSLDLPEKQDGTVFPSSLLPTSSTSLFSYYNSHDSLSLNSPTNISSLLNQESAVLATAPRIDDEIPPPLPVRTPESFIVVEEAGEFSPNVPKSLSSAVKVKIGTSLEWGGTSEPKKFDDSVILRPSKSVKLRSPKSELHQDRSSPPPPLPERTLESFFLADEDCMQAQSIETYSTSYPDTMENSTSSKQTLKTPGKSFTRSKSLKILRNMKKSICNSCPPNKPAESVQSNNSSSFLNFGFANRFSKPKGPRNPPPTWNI

[2] = Selectivity index, ratio of IC50 for Mycobacterium tuberculosis PtpA to IC50 for LYP (unknown origin) using pNPP as substrate
[3] = target: T2, Phosphotyrosine protein phosphatase (Mycobacterium tuberculosis) (UniProt A0A045ISB3); test: Reversible inhibition of Mycobacterium tuberculosis PtpB assessed as enzyme recovery activity by dilution assay relative to control; parameters: scale not given: the % may be the effect or the level left
T2 sequence (whole entry): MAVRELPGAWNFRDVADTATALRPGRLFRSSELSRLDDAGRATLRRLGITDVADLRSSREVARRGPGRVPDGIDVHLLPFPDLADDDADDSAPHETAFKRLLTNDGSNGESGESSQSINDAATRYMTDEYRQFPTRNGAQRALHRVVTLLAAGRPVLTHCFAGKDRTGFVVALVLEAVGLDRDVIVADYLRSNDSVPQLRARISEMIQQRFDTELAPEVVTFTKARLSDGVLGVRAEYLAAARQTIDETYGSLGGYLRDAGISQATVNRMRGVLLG
Summary of the method: (§1)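 Reversibility tested by preincubation and dilution: enzyme preincubated with inhibitor, then diluted, and recovered phosphatase activity expressed as a percentage of control.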

[4] = target: T1, Tyrosine-protein phosphatase non-receptor type 22; test: Reversible inhibition of LYP (unknown origin) assessed as enzyme recovery activity by dilution assay relative to control; parameters: scale not given: the % may be the effect or the level left; summary of the method: as §1
[5] = Selectivity index, ratio of IC50 for human PTP1B to IC50 for LYP (unknown origin) using pNPP as substrate
[6] = target: T3, Tyrosine-protein phosphatase non-receptor type 1 (Homo sapiens, UniProt P18031); test: Non-competitive inhibition of human PTP1B assessed as inhibition constant using varying level of pNPP as substrate by Lineweaver-Burk plot analysis
T3 sequence (P18031 whole entry): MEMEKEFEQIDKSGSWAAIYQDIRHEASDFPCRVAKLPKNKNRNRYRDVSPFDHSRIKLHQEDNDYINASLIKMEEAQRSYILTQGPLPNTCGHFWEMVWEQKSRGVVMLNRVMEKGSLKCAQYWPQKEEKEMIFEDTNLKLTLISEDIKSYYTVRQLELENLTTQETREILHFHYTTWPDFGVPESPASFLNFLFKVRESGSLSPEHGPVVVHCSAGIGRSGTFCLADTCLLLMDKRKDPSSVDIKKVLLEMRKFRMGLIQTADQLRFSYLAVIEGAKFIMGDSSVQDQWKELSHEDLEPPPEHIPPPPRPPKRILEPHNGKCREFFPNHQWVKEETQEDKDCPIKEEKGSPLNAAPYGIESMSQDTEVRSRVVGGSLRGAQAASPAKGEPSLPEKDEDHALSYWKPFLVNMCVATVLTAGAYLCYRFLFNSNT

[7] = Selectivity index, ratio of IC50 for PTP-PEST (unknown origin) to IC50 for LYP (unknown origin) using pNPP as substrate; conditions: human
[8] = Selectivity index, ratio of IC50 for Yersinia enterocolitica YopH to IC50 for LYP (unknown origin) using pNPP as substrate
[9] = target: Tyrosine-protein phosphatase YopH (Yersinia enterocolitica) (UniProt P15273); test: Potency index, ratio of chicoric-acid IC50 to test compound IC50 for inhibition of Yersinia enterocolitica YopH
[10] = target: T1, Tyrosine-protein phosphatase non-receptor type 22; test: Competitive inhibition of LYP (unknown origin) assessed as inhibition constant using varying level of pNPP as substrate by Lineweaver-Burk plot analysis
[11] = target: T4, Tyrosine-protein phosphatase non-receptor type 12 (Homo sapiens, UniProt Q05209); test: Inhibition of PTP-PEST (unknown origin)
T4 sequence (Q05209 whole entry): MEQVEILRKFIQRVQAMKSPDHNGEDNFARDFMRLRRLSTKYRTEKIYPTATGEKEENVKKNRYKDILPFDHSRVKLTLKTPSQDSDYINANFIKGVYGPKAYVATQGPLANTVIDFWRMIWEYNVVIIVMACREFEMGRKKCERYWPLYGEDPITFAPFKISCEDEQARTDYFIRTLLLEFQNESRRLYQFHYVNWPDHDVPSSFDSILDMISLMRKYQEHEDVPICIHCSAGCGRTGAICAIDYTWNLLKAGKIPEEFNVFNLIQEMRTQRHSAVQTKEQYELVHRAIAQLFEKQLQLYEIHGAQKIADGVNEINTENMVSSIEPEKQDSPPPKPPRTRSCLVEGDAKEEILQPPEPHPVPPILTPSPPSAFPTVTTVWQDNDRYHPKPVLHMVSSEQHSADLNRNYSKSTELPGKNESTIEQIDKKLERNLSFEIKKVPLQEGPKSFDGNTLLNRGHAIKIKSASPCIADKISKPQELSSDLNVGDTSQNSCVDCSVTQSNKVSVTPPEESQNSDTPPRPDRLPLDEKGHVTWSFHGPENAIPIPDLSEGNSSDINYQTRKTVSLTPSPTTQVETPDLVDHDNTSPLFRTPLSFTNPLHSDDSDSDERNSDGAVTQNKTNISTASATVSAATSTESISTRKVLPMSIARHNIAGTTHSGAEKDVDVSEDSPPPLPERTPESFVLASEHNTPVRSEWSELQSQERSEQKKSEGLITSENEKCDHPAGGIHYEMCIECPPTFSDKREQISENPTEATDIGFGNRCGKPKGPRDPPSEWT
Summary of the method: (§2)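 Inhibition of the PTP panel, run in three independent experiments. Values are the average of the individual means ± SD.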

[12] = target: T4, Tyrosine-protein phosphatase non-receptor type 12; test: Competitive inhibition of PTP-PEST (unknown origin) assessed as inhibition constant using varying level of pNPP as substrate by Lineweaver-Burk plot analysis
[13] = target: Tyrosine-protein phosphatase YopH (Yersinia enterocolitica) (UniProt P15273); test: Irreversible inhibition of Yersinia enterocolitica YopH assessed as enzyme recovery activity by dilution assay relative to control; parameters: scale not given: the % may be the effect or the level left; summary of the method: as §1
[14] = target: T5, Low molecular weight protein-tyrosine phosphatase A (Mycobacterium tuberculosis, UniProt P9WIA1); test: Non-competitive inhibition of Mycobacterium tuberculosis PtpA assessed as inhibition constant using varying level of pNPP as substrate by Lineweaver-Burk plot analysis
T5 sequence (P9WIA1 whole entry): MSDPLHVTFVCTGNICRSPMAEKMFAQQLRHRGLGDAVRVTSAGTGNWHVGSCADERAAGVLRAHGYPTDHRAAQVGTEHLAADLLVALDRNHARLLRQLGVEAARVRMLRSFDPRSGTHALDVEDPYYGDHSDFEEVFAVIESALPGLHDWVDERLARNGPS

[15] = target: Tyrosine-protein phosphatase YopH (Yersinia enterocolitica) (UniProt P15273); test: Binding affinity of Yersinia enterocolitica YopH assessed as structural changes in protein by measuring emission spectra by fluorescence assay
Summary of the method: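 Intrinsic fluorescence emission spectrum of YopH (λmax 328 nm) recorded in the presence of ligand; quenching and any shift in λmax monitored as the read-out for structural change.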

[16] = target: T3, Tyrosine-protein phosphatase non-receptor type 1; test: Reversible inhibition of human PTP1B assessed as enzyme recovery activity by dilution assay relative to control; parameters: scale not given: the % may be the effect or the level left; summary of the method: as §1
[17] = target: T6, Phosphotyrosine protein phosphatase (Mycobacterium tuberculosis, UniProt A0A045ISB3); test: Competitive inhibition of Mycobacterium tuberculosis PtpB assessed as inhibition constant using varying level of pNPP as substrate by Lineweaver-Burk plot analysis
T6 sequence (A0A045ISB3 whole entry): T2 sequence (whole entry)

[18] = Selectivity index, ratio of IC50 for Mycobacterium tuberculosis PtpB to IC50 for LYP (unknown origin) using pNPP as substrate
[19] = target: T7, Tyrosine-protein phosphatase YopH (Yersinia enterocolitica, UniProt P15273); test: Non-competitive inhibition of Yersinia enterocolitica YopH assessed as inhibition constant using varying level of pNPP as substrate by Lineweaver-Burk plot analysis
[20] = target: T6, Phosphotyrosine protein phosphatase; test: Inhibition of Mycobacterium tuberculosis PtpB; summary of the method: as §2
[21] = target: T8, Low molecular weight protein-tyrosine phosphatase A (Mycobacterium tuberculosis) (UniProt P9WIA1); test: Reversible inhibition of Mycobacterium tuberculosis PtpA assessed as enzyme recovery activity by dilution assay relative to control; parameters: scale not given: the % may be the effect or the level left; summary of the method: as §1
T8 sequence (whole entry): T5 sequence (P9WIA1 whole entry)

[22] = target: T3, Tyrosine-protein phosphatase non-receptor type 1; test: Inhibition of human PTP1B; summary of the method: as §2
[23] = target: T4, Tyrosine-protein phosphatase non-receptor type 12; test: Reversible inhibition of PTP-PEST (unknown origin) assessed as enzyme recovery activity by dilution assay relative to control; parameters: scale not given: the % may be the effect or the level left; summary of the method: as §1
Yersinia enterocolitica = test: Antibacterial activity against Yersinia enterocolitica assessed as inhibition of bacterial growth at 8 to 250 uM after 48 hrs relative to control; format: functional
[24] = target: T7, Tyrosine-protein phosphatase YopH; test: Inhibition of Yersinia enterocolitica YopH; summary of the method: as §2
[25] = target: Tyrosine-protein phosphatase YopH (Yersinia enterocolitica) (UniProt P15273); test: Binding affinity of Yersinia enterocolitica YopH assessed as protein stabilization by measuring change in melting temperature by thermal denaturation assay
Summary of the method: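 YopH thermal denaturation profile recorded with and without ligand at 50 µM; melting temperature (Tm) compared between the two.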

[26] = target: T5, Low molecular weight protein-tyrosine phosphatase A; test: Inhibition of Mycobacterium tuberculosis PtpA; summary of the method: as §2
[27] = target: T1, Tyrosine-protein phosphatase non-receptor type 22; test: Inhibition of LYP (unknown origin) using pNPP as substrate

Sequence of Tyrosine-protein phosphatase YopH (Yersinia enterocolitica) (P15273 whole entry): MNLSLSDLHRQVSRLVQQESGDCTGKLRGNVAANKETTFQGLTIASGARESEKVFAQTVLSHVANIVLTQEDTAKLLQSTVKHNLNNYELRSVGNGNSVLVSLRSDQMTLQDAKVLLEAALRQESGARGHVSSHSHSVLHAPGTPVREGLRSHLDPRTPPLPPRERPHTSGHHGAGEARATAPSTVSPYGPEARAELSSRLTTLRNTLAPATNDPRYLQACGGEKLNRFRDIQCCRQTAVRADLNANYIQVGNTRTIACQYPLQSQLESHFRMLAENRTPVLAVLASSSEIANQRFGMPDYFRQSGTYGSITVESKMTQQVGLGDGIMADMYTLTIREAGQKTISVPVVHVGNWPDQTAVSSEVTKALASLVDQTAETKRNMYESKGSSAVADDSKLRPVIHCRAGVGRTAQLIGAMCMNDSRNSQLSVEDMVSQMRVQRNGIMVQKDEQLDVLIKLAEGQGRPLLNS
T7 sequence (P15273 whole entry): as above

Work on `COc1cc(C(=O)/C=C/c2ccc(C(=O)O)cc2)ccc1O` yielded an inhibition at 25 µM [1] of 9.1%.
In the case of `O=C(O)c1ccc(/C=C/C(=O)c2cccc3ccccc23)cc1`, the inhibition at 25 µM [1] is reported as 10.3%.
`O=C(O)c1ccc(/C=C/C(=O)c2cccc([N+](=O)[O-])c2)cc1` showed a Ratio IC50 [2] of 0.26, an Activity [3] of 81% and an Activity [4] of 76%. The “Ratio IC50” value [5] was 0.28, the Ki [6] was 1400 nM and the “Ratio IC50” value [7] was 0.94. The Ratio IC50 [8] was 0.22, the Ratio IC50 [9] was 145 and the Ki [10] was 1900 nM. It also gave an IC50 [11] of 10900 nM, a Ki [12] of 1000 nM and an Activity [13] of 10%. The Ki [14] was 800 nM, the Activity [15] was “inactive” and the Activity [16] was 45%. The Ki [17] was 400 nM, the Ratio IC50 [18] was 0.19 and the Ki [19] was 1000 nM. It also gave an IC50 [20] of 2300 nM, an Activity [21] of 76% and an IC50 [22] of 3200 nM. The Activity [23] was 71%, the inhibition at 25 µM [1] was 57.9% and the “inhibition (INH)” value (Yersinia enterocolitica) was 20%. The IC50 [24] was 2600 nM, the ΔTm [25] was 1.5 °C and the IC50 [26] was 3000 nM. For the same compound, the IC50 [27] was 11500 nM.
In the case of `Cc1ccc(C(=O)/C=C/c2ccc(C(=O)O)cc2)cc1`, the inhibition at 25 µM [1] is reported as 9.5%.
Work on `COc1ccc(C(=O)/C=C/c2ccc(C(=O)O)cc2)c(OC)c1` yielded an inhibition at 25 µM [1] of 3.9%.
For `O=C(O)c1ccc(/C=C/C(=O)n2ccnc2)cc1`, the inhibition at 25 µM [1] was 25.7%.
Work on `COc1cccc(C(=O)/C=C/c2ccc(C(=O)O)cc2)c1` yielded an inhibition at 25 µM [1] of 6.8%.
For `COc1cc(OC)cc(C(=O)/C=C/c2ccc(C(=O)O)cc2)c1`, the inhibition at 25 µM [1] was 4.6%.
For `COc1ccc(OC)c(C(=O)/C=C/c2ccc(C(=O)O)cc2)c1`, the inhibition at 25 µM [1] was 15.8%.
